Data set [1] deals with Muscarinic acetylcholine receptor M3 (Rattus norvegicus) (UniProt P08483). The experiment in a line: Positive allosteric modulation of muscarinic acetylcholine receptor M3 in Sprague-Dawley rat urinary bladder assessed as increase in 8 Hz electrical field stimulation-induced bladder contraction by measuring tension of isolated bladder contraction at 1 uM (reference value: 2.21 +/- 0.26 g). The gist of the method:
(§1)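 Female Sprague-Dawley rats, 9–10 weeks old. Longitudinal bladder strips (~10×2 mm) in Krebs at 37°C, gassed with 95% O2/5% CO2. EFS at 8 Hz, 10 s trains, 0.3 ms pulses, voltage set to give about half-maximal response. Drug added cumulatively at 1, 3 and 10 μM, 10 stimulations per concentration. Contraction = peak minus basal tone, averaged over the last 3 contractions and compared with pre-drug value (n=7).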

Data set [2] addresses T1, Muscarinic acetylcholine receptor M1 (Rattus norvegicus) (UniProt P08482).
T1 sequence (whole entry): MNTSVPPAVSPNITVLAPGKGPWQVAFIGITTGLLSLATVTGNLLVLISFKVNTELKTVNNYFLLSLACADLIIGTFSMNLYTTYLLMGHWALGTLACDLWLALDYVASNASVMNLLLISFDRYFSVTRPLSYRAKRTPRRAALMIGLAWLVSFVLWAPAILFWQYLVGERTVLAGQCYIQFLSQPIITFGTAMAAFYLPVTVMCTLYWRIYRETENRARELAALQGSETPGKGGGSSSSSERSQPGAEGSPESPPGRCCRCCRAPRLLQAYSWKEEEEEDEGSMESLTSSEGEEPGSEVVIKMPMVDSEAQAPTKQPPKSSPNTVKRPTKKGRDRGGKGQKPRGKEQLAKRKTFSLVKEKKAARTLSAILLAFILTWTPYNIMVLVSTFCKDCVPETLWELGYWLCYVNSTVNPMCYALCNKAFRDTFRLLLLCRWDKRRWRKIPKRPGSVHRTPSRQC
As to the kind of experiment: Positive allosteric modulation of recombinant rat muscarinic acetylcholine receptor M1 expressed in CHOK1 cells assessed as increase in carbachol-induced intracellular calcium flux at 10 uM preincubated for 5 mins followed by carbachol addition by Fluo4-AM dye based FLIPR assay relative to carbachol. In kind it is functional, cell-based. As to conditions: CHO-K1. The procedure, abridged:
(§2)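 CHO-K1 cells stably expressing human or rat M1–M5; M2 and M4 lines also co-express human Gα16. Cells loaded with 3.1 μM Fluo-4 AM in HBSS/20 mM HEPES pH 7.5/BSA/2.5 mM probenecid for ~2 h at room temperature. Test substance at 10 μM final, then carbachol (0.0024 nM–100 μM) ~5 min later; Ca2+ read by FLIPR Tetra. Fold shift = carbachol EC50 without / with test substance, from logistic fits.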

Data set [3] has as its target T2, Muscarinic acetylcholine receptor M2 (Rattus norvegicus) (UniProt P10980).
T2 sequence (whole entry): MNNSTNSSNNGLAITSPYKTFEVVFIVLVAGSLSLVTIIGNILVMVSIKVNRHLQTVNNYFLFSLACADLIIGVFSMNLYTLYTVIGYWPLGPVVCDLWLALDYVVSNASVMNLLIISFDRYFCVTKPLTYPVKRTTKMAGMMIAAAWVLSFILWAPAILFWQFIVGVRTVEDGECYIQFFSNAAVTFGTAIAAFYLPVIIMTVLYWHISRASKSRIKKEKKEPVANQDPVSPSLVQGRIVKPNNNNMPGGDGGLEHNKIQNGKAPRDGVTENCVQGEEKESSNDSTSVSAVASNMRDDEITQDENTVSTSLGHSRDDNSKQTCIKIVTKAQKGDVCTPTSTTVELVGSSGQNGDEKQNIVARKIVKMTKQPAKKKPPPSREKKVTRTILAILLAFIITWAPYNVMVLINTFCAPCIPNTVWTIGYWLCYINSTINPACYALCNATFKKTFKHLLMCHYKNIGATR
The experiment in a line: Positive allosteric modulation of recombinant rat muscarinic acetylcholine receptor M2 expressed in CHOK1 cells coexpressing G-alpha16 assessed as increase in carbachol-induced intracellular calcium flux at 10 uM preincubated for 5 mins followed by carbachol addition by Fluo4-AM dye based FLIPR assay relative to carbachol. In kind it is functional, cell-based. The note with it: CHO-K1. The gist of the method:
as §2

A short description of data set [4]: Half life in Crl:CD(SD) rat at 1 mg/kg, po measured up to 24 hrs by LC-MS/MS analysis. Format: ADME, organism-based. The note with it: in vivo. The procedure, abridged:
(§3)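 Male Crl:CD(SD) rats, 8 weeks old, food deprived (n=4); iv 0.3 mg/kg or po 1 mg/kg in DMF/propylene glycol/water for injection (1/1/8) containing 1 M NaOH (2 equivalents). Plasma sampled to 24 h, assayed by validated LC-MS/MS. Parameters from each animal by noncompartmental analysis, reported as means.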

The nature of data set [5]: Volume of distribution at steady state in Crl:CD(SD) rat at 0.3 mg/kg, iv measured up to 24 hrs by LC-MS/MS analysis. Format: ADME, organism-based. As to conditions: in vivo, read-out: Vdss. The gist of the method:
as §3

Data set [6] deals with Muscarinic acetylcholine receptor M3 (Homo sapiens) (UniProt P20309). The experiment in a line: Positive allosteric modulation of recombinant human muscarinic acetylcholine receptor M3 expressed in CHOK1 cells assessed as increase in carbachol-induced intracellular calcium flux preincubated for 5 mins followed by carbachol addition by Fluo4-AM dye based FLIPR assay. As to conditions: CHO-K1. Format: functional, cell-based. The gist of the method:
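Human M3 in CHO-K1 cells, Fluo-4 AM loaded (3.1 μM, ~2 h, room temperature). Test substance at 0.01–30 μM added ~5 min before a carbachol concentration series (0.0024 nM–100 μM); Ca2+ flux read on FLIPR Tetra to give carbachol concentration-response curves, with DMSO as vehicle.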

Data set [7] has as its target Muscarinic acetylcholine receptor M3 (Rattus norvegicus) (UniProt P08483). The experiment in a line: Positive allosteric modulation of muscarinic acetylcholine receptor M3 in Sprague-Dawley rat urinary bladder assessed as increase in 8 Hz electrical field stimulation-induced bladder contraction by measuring tension of isolated bladder contraction at 3 uM (reference value: 2.21 +/- 0.26 g). The procedure, abridged:
as §1

Data set [8] can be described thus: AUCinfinity in Crl:CD(SD) rat at 1 mg/kg, po measured up to 24 hrs by LC-MS/MS analysis. In kind it is ADME, organism-based. The arrangement: dose 1 mg/kg, time infinity, route oral. As to conditions: in vivo. The procedure, abridged:
as §3

A short description of data set [9]: Total clearance in Crl:CD(SD) rat at 0.3 mg/kg, iv measured up to 24 hrs by LC-MS/MS analysis. In kind it is ADME, organism-based. The note with it: in vivo. The procedure, abridged:
as §3

Data set [10] concerns the target Muscarinic acetylcholine receptor M3 (Rattus norvegicus) (UniProt P08483). As to the kind of experiment: Positive allosteric modulation of recombinant rat muscarinic acetylcholine receptor M3 expressed in CHOK1 cells assessed as increase in carbachol-induced intracellular calcium flux at 10 uM preincubated for 5 mins followed by carbachol addition by Fluo4-AM dye based FLIPR assay relative to carbachol. In kind it is functional, cell-based. As to conditions: CHO-K1. The procedure, abridged:
as §2

SMILES strings stand for the structures.

Chain of Muscarinic acetylcholine receptor M3 (Rattus norvegicus) (P08483 whole entry, looked up): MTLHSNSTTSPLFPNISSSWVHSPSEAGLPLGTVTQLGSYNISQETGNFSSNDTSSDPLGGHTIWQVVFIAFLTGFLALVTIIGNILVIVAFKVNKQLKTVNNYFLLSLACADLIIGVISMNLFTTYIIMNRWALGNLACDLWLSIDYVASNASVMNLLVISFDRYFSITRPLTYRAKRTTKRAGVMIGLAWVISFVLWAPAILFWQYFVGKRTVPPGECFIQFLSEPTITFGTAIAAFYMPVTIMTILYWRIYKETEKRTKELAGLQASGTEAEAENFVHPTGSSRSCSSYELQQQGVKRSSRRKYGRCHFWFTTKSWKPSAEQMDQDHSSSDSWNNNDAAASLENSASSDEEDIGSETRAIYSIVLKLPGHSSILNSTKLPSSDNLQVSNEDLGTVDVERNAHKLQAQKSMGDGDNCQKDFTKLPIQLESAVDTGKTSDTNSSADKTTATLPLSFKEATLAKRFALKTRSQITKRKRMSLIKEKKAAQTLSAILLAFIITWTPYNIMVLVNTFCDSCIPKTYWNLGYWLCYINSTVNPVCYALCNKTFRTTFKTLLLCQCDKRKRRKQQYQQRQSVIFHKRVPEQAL
Chain of Muscarinic acetylcholine receptor M3 (Homo sapiens) (P20309 whole entry, looked up): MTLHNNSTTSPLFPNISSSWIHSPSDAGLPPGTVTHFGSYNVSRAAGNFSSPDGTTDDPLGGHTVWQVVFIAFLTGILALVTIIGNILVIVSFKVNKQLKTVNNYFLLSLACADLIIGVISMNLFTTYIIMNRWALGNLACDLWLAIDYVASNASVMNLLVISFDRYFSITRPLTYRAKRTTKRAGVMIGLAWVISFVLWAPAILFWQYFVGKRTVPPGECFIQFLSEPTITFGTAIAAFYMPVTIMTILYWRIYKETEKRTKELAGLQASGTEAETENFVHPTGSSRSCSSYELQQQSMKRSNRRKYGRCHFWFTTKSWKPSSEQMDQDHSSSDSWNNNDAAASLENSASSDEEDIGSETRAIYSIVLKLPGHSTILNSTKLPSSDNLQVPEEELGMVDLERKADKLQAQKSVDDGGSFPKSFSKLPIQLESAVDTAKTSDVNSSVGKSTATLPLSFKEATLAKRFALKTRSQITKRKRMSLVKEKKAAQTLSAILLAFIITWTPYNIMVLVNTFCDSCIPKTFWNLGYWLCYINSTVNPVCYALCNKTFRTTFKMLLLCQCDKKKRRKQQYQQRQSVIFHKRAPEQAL

Take `CC[C@@H]1CCCN1Cc1sc(NC(=O)c2cnc(N3CCC(C(=O)O)CC3)cn2)nc1-c1ccc(OC)c(C(F)(F)F)c1.Cl.Cl`: the results for the Activity in data set [1], in data set [6] and in [7] were 2.34 g, “Dose-dependent effect” and 2.79 g, respectively. Besides, the fold change (FC) in data set [2] was 2.1; in data set [3], 1.6; in data set [10] it was 158. The half-life in [4] was 2.16 h. Moreover, the Vd in [5] worked out at 1.59 L/kg. The molecule also had an AUC(0-inf) in data set [8] of 209 ng·h/mL. The clearance in data set [9] was 15.3 mL/min/kg.

Source of the values: ChEMBL document CHEMBL4622869, “Discovery and structure-activity relationships study of positive allosteric modulators of the M3 muscarinic acetylcholine receptor” (Bioorg Med Chem, 2020).
